The source made the active and inactive calls. The calls are words filed in the database; no cut-off is given here. Non-standard residues stand in square brackets, D forms with d. Residues, ends and D or L forms follow the SMILES beside them. *: point of attachment. Phe(4-I) = N[C@@H](Cc1ccc(I)cc1)C(=O)O; CHN2 = [N-]=[N+]=C*
Legend:
[1] = biological target: T1, Cathepsin G (Homo sapiens) (UniProt P08311); assay: Inhibition of human U937 cellular [35S]methionine-labeled cathepsin G binding to aprotinin by aprotinin-agarose silver-stained SDS-PAGE method; type: cell-based; settings: U-937, in the assay text read “SDS-PAGE fluorography” for “silver-stained SDS-PAGE”
T1 sequence (whole entry): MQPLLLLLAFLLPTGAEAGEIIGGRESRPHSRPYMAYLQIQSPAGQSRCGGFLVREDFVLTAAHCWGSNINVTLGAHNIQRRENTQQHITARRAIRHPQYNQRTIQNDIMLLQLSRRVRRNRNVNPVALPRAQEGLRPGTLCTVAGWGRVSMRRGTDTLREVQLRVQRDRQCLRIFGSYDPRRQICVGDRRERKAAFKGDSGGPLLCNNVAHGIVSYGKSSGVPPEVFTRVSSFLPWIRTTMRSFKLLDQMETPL

[2] = biological target: T2, Dipeptidyl peptidase 1 (Homo sapiens, UniProt P53634); assay: Inhibition of cathepsin C in human U937 cells at 1 uM after 24 hrs; type: cell-based; settings: U-937
Method in brief: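 U937 at 0.4×10^6 cells/ml exposed 24 h to compound (final Me₂SO 0.5%), washed, lysed in 25 mM MES pH 6.0, 50 mM NaCl, 5 mM DTT, 0.2% NP-40. Protein-normalised lysate diluted 1:10 and assayed with 50 μM Gly-Arg-AMC (twice Km) at room temperature. Residual cathepsin C activity.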

[3] = system: U-937; assay: Cytotoxicity against human U937 cells at 1 uM after 72 hrs annexin-V propidium iodide method; type: functional
Method in brief: (§1)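 U937 plated at 0.4×10^6 cells/ml, compound in Me₂SO (final 0.5%). Cells harvested and re-seeded every 24 h in medium with freshly added inhibitor, for 72 h. Viability by annexin V-FITC/propidium iodide two-colour flow cytometry; cells negative for both stains counted viable.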

[4] = biological target: Cathepsin S (Homo sapiens, UniProt P25774); assay: Inhibition of human recombinant cathepsin S after 10 mins
[5] = biological target: T3, Neutrophil elastase (Mus musculus, UniProt Q3UP87); assay: Inhibition of neutrophil elastase activation in beta-estradiol differentiated mouse EcoM-G cells after 24 hrs; type: cell-based
T3 sequence (Q3UP87 whole entry): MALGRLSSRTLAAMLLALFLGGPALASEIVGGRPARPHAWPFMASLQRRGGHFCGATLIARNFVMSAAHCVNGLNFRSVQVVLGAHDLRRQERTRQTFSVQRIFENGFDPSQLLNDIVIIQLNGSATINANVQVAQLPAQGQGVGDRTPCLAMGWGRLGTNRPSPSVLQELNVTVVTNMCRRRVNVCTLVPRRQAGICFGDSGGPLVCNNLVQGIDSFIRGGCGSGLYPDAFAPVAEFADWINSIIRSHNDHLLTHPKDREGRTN
Method in brief: (§2)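 EcoM-G cells (cultures <3 months old) washed and seeded at 0.5×10^6 cells/ml without β-estradiol. After 24 h, compound added in Me₂SO (final 0.5%), then cells differentiated a further 24 h, harvested and lysed. NE assayed with 400 μM MeOSuc-AAPV-AMC, CG with 1 mM Suc-AAPF-pNA (405 nm, 5 min), Pr-3 with 10 μM internally quenched substrate (ex 328/em 393 nm), all from the same lysates. IC50 from four-parameter Hill fit.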

[6] = biological target: Cathepsin B (Homo sapiens, UniProt P07858); assay: Inhibition of human recombinant cathepsin B after 10 mins
[7] = biological target: T4, Cathepsin G (Mus musculus, UniProt P28293); assay: Inhibition of cathepsin G activation in beta-estradiol differentiated mouse EcoM-G cells after 24 hrs; type: cell-based; method in brief: as §2
T4 sequence (P28293 whole entry): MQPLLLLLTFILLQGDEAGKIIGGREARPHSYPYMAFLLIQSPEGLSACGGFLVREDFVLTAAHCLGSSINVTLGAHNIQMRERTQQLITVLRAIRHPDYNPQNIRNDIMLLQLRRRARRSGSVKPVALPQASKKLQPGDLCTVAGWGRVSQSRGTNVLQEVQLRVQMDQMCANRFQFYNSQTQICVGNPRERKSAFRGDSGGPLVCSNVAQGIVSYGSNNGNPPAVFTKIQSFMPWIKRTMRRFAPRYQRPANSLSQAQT

[8] = biological target: Procathepsin L (Homo sapiens, UniProt P07711); assay: Inhibition of human recombinant cathepsin L after 10 mins
[9] = biological target: T5, Neutrophil elastase (Homo sapiens, UniProt P08246); assay: Blockade of neutrophil elastase processing in human U937 cells after 7 days by fluorogenic substrate cleavage assay; type: cell-based, U-937
T5 sequence (P08246 whole entry): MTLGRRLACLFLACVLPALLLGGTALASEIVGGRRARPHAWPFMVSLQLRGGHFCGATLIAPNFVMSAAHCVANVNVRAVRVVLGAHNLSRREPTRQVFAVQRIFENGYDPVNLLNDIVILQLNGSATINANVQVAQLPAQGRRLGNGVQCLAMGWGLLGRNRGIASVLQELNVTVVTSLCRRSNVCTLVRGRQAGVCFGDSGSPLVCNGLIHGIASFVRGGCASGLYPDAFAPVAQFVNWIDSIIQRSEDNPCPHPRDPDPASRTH
Method in brief: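 U937 seeded at 1×10^5 cells/ml with vehicle or inhibitor, passaged and diluted 10-fold into fresh medium with compound on days 3 and 5, harvested day 7. Cells washed and lysed in 20 mM Tris pH 7.5, 100 mM NaCl, 0.2% NP-40. NE rate measured with 400 μM MeOSuc-AAPV-AMC (ex 370/em 450 nm, 10 min). % inhibition vs vehicle, four wells per point.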

[10] = biological target: T6, Myeloblastin (Mus musculus, UniProt Q61096); assay: Inhibition of proteinase-3 activation in beta-estradiol differentiated mouse EcoM-G cells after 24 hrs; type: cell-based; method in brief: as §2
T6 sequence (Q61096 whole entry): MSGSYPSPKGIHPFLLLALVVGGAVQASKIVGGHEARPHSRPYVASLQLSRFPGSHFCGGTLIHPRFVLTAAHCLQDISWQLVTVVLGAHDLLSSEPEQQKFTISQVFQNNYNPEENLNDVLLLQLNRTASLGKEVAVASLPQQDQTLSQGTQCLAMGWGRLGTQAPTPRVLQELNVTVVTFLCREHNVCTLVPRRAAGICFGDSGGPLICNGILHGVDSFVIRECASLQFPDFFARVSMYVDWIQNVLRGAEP

[11] = biological target: T7, Cathepsin G (Homo sapiens, UniProt P08311); assay: Inhibition of cathepsin G in human U937 cells; type: cell-based, U-937
T7 sequence (P08311 whole entry): T1 sequence (whole entry)

[12] = biological target: T8, Pro-cathepsin H (Homo sapiens, UniProt P09668); assay: Inhibition of human recombinant cathepsin H after 10 mins
T8 sequence (P09668 whole entry): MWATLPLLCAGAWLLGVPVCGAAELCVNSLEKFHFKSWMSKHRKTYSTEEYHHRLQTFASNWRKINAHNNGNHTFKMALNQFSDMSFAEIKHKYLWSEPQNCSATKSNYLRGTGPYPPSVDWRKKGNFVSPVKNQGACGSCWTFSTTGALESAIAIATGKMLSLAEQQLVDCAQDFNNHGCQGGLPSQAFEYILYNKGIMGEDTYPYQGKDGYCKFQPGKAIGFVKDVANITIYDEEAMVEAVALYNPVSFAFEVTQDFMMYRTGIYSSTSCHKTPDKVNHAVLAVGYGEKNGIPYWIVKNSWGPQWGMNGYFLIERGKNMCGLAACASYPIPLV

[13] = biological target: T7, Cathepsin G; assay: Blockade of cathepsin G processing in human U937 cells by densitometry; type: cell-based, U-937
Method in brief: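 U937 cells washed, plated at 2×10^6 cells/ml in methionine/glutamine-free RPMI, inhibitor or 0.5% Me₂SO added during 30 min starvation, pulsed with [³⁵S]methionine (10 μCi/ml) 30 min, re-seeded in complete medium with inhibitor and chased 3 h. Lysates bound to aprotinin-agarose 1 h at room temperature, SDS-PAGE and fluorography. CG band quantitated by densitometry as % inhibition vs vehicle.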

[14] = biological target: Neutrophil elastase (Mus musculus) (UniProt Q3UP87); assay: Inhibition of neutrophil elastase in mouse EcoM-G cells
[15] = biological target: T2, Dipeptidyl peptidase 1; assay: Inhibition of human recombinant cathepsin C after 10 mins
Method in brief: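 Recombinant human cathepsin C at 1 nM in 25 mM MES pH 6.0, 50 mM NaCl, 5 mM DTT, with 50 μM Gly-Arg-AMC (twice Km). Enzyme preincubated with inhibitor 10 min, then substrate added, at room temperature. Fluorogenic AMC release.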

[16] = system: U-937; assay: Cytotoxicity against human U937 cells at 30 uM after 72 hrs annexin-V propidium iodide method; type: functional; method in brief: as §1
[17] = biological target: T9, Myeloblastin (Homo sapiens, UniProt P24158); assay: Inhibition of proteinase-3 in human U937 cells; type: cell-based, U-937
T9 sequence (P24158 whole entry): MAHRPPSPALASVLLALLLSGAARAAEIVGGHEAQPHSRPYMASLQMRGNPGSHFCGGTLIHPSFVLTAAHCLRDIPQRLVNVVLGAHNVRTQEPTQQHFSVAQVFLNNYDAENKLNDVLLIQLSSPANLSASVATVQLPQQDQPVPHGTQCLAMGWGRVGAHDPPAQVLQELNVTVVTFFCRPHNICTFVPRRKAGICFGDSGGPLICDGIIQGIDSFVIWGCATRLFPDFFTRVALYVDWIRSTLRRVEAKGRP

Cathepsin S, sequence (P25774 whole entry): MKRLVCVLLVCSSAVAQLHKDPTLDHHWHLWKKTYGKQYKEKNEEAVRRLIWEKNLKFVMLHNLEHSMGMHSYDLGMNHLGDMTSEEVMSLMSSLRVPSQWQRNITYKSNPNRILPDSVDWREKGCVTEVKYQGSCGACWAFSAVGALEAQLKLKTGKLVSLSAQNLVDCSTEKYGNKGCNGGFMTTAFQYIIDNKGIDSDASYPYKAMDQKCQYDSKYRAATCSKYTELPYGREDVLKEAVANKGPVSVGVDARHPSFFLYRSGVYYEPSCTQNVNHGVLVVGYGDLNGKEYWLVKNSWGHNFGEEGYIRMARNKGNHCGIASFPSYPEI
Procathepsin L, sequence (P07711 whole entry): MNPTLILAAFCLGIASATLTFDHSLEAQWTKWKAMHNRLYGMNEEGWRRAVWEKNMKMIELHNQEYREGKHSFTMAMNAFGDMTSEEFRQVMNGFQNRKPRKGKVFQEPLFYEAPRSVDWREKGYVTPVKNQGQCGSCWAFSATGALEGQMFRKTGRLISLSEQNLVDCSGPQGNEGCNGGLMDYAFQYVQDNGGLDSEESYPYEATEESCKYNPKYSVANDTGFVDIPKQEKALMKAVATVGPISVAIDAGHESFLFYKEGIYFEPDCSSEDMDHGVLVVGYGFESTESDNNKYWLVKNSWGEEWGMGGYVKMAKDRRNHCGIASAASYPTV
T2 sequence (P53634 25-134 limits assumed): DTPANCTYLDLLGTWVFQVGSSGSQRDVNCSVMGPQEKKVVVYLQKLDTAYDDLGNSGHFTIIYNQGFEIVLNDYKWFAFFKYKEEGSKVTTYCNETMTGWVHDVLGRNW
T2 sequence (P53634 231-394 limits assumed): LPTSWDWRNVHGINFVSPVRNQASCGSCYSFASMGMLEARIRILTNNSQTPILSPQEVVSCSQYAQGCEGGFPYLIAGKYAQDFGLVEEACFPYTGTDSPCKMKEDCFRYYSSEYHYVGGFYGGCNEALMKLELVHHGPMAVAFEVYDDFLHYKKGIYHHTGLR
T2 sequence (P53634 395-463 limits assumed): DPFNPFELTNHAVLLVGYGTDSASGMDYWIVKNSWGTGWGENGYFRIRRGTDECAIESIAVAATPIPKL

Row | Structure (SMILES) | IC50 [4] [nM] | IC50 [5] [µM] | IC50 [6] [nM] | IC50 [7] [µM] | IC50 [8] [nM] | IC50 [10] [µM] | IC50 [12] [µM] | IC50 [13] [nM] | IC50 [15] [nM] | further results
1 | C[C@H](N)C(=O)N[C@@H](Cc1ccc(I)cc1)C(=O)C=[N+]=[N-] | – | – | – | – | – | – | – | – | – | Activity [1]: Active; inhibition [2]: 99.6%; Activity [3]: 32%
2 | Cc1cc(C)cc(CC(NC(=O)C(c2ccccc2)c2ccccc2)C(=O)NCC#N)c1 (centres undefined) | 470 | > 50 | 40 | > 50 | 90 | – | – | – | – | –
3 | N#C[C@@]1(NC(=O)C(N)Cc2sccc2F)C[C@@H]1c1ccccc1 (some centres undefined) | 33400 | 0.15 | > 50000 | 0.69 | 15500 | 0.15 | > 50 | 90 | – | IC50 [9]: 170 nM; IC50 [11]: > 10 µM; IC50 [14]: > 10 µM
4 | N#[N+][CH-]C(=O)[C@H](Cc1ccccc1)NC(=O)CN | – | – | > 30000 | – | 25500 | – | 29 | – | 51 | –
5 | CCC[C@@H](NC(=O)N1C(=O)C(CC)(CC)[C@@H]1Oc1ccc(C(=O)N2CCN(C)CC2)cc1)c1ccc2c(c1)OCO2 | – | – | – | – | – | – | – | – | – | Activity [1]: inactive
6 | N#C[C@]1(NC(=O)C(N)Cc2cccs2)C[C@H]1c1ccccc1.O=C(O)C(F)(F)F (single isomer, unassigned) | > 50000 | > 50 | > 50000 | > 50 | > 50000 | > 50 | > 50 | > 50000 | > 30000 | IC50 [9]: > 30000 nM; Activity [16]: 98%
7 | CCC[C@H](NC(=O)C(CC(C)C)NC(=O)c1ccc(-c2ccc(I)cc2)cc1)C(=O)[CH-][N+]#N (some centres undefined) | 9 | – | 65 | – | 10 | – | – | – | 450 | –
8 | N#C[C@]1(NC(=O)[C@@H](N)Cc2ccccc2F)C[C@H]1c1ccccc1 | 1600 | 5.49 | > 3000 | 17.6 | 560 | 4.55 | – | 1200 | > 220 | IC50 [9]: 1900 nM
9 | CC(C)C[C@@H](NC(=O)N1CCOCC1)C(=O)N[C@@H](/C=C/S(=O)(=O)c1ccccc1)CCc1ccccc1 | 1 | 25.5 | 1360 | 39.8 | – | 21.2 | – | – | > 10000 | –
10 | CC(C)C[C@H](NC(=O)[C@H]1O[C@@H]1C(=O)O)C(=O)NCCCCN=C(N)N [E-64] | 7 | – | 10 | – | 13 | – | 0.19 | – | 770 | –
11 | N#C[C@]1(NC(=O)C(N)Cc2cncs2)C[C@H]1c1ccccc1 (some centres undefined) | – | 7.93 | – | > 50 | – | – | – | – | 790 | –
12 | CS(=O)(=O)C[C@H](N[C@@H](c1ccc(Br)cc1)C(F)(F)F)C(=O)NC1(C#N)CC1 | 10 | > 50 | 280 | > 50 | 430 | – | > 50 | > 50000 | > 10000 | –
13 | [N-]=[N+]=CC(=O)[C@H](Cc1ccc(I)cc1)NC(=O)CN (H-Gly-[Phe(4-I)]-CHN2) | > 50000 | – | 2940 | – | 29500 | – | 9.8 | – | 1 | IC50 [11]: > 50 µM; IC50 [14]: > 50 µM; IC50 [17]: > 50 µM
14 | [N-]=[N+]=CC(=O)[C@H](Cc1ccccc1)NC(=O)CN (H-Gly-Phe-CHN2) | – | – | – | – | – | – | – | – | – | inhibition [2]: 100%; Activity [3]: 32%
15 | CCOC(=O)[C@H]1O[C@@H]1C(=O)N[C@@H](CC(C)C)C(=O)NCCC(C)C [ALOXISTATIN] | – | > 10 | – | > 10 | – | > 10 | – | 1100 | – | –

From ChEMBL document CHEMBL1156470, “Inhibition of the activation of multiple serine proteases with a cathepsin C inhibitor requires sustained exposure to prevent pro-enzyme processing” (J Biol Chem, 2007)
